Results on 24 compounds are retold here after ChEMBL document CHEMBL1135911, “Synthesis, biological evaluation, and binding mode of novel 1-[2-(diarylmethoxy)ethyl]-2-methyl-5-nitroimidazoles targeted at the HIV-1 reverse transcriptase” (J Med Chem, 2002).

Where only a bound is given, the exact number is not on record here.

Assay [1] has as its target Human immunodeficiency virus 1. The assay can be described thus: Anti-HIV-1 activity in MT-4 cells.
Assay [2] in a line: (§1) Selectivity Index (CC50:EC50 Ratio). The method in brief: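 Ratio of CC50 (MTT viability of mock-infected MT-4 cells) to EC50 (MTT protection of MT-4 cells from HIV-1 IIIB cytopathicity, 100 CCID50, 4 days at 37 °C).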
The test system of assay [3] is Human immunodeficiency virus 1. The assay is described as follows: Dose required to achieve 50% protection of MT-4 cells from HIV-1 induced cytopathogenicity. Format: functional, organism-based. To be noted: Human immunodeficiency virus 1, MT4. The method in brief:
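MT-4 cells (1 × 10^4/well) in RPMI 1640 with 10% FCS were infected with 100 CCID50 of HIV-1 IIIB, with or without serial dilutions of compound (DMSO stock diluted in medium). After 4 days at 37 °C, viable cells were counted by MTT. EC50 is the dose giving 50% protection from virus-induced cytopathicity; mean of at least two experiments.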

Assay [4] deals with Human immunodeficiency virus type 1 reverse transcriptase (Human immunodeficiency virus 1, UniProt Q72547). The assay can be described thus: Dose required to inhibit the HIV-1 Reverse transcriptase activity by 50%. The method in brief:
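Highly purified recombinant wild-type HIV-1 RT, RNA-dependent polymerase activity. Buffer: 50 mM Tris-HCl pH 7.8, 80 mM KCl, 6 mM MgCl2, 1 mM DTT, 0.1 mg/mL BSA. Template/primer: poly(rC)/oligo(dG)12-18 at 0.5 OD260 unit/mL. Substrate: [3H]dGTP (1 Ci/mmol). Incubated 30 min at 37 °C; acid-insoluble radioactivity read on glass fibre filters.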

Assay [5] deals with MT4. The assay is described as follows: Dose required to reduce the viability of mock-infected cells by 50%. The following applies: Homo sapiens. In kind it is functional. The method in brief: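 Mock-infected MT-4 cells were run in parallel with the antiviral assay: 1 × 10^4 cells/well, serial compound dilutions, 4 days at 37 °C. Viability was read by MTT. CC50 is the dose that reduces viability by 50%; mean of at least two experiments.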

The subject of assay [6] is MT4. Described as §1. In kind it is functional.

In turn, `Cc1ncc([N+](=O)[O-])n1CCOC(c1ccccc1)c1ccc(Cl)cc1` (configuration not stated) had an EC50 in assay [1] of 12 µM.
Turning to `Cc1ncc([N+](=O)[O-])n1CCOC(c1ccccc1)c1cccc([N+](=O)[O-])c1` (configuration not stated), in assay [2], the Selectivity index stood at 154. Further, the EC50 in assay [3] worked out at 600 nM. In assay [4], this compound displayed an IC50 of 300 nM. The same compound yielded a half-maximal cytotoxic concentration (CC50) with MT4 [5] of 92.5 µM.
Compound `Cc1cccc(C(OCCn2c([N+](=O)[O-])cnc2C)c2ccccc2)c1` (configuration not stated) came in with a concentration giving a half-maximal response (EC50) in assay [3] of 100 nM. Also, the Selectivity index in the assay with MT4 [6] is listed as above 2000. For the same compound, in assay [4], the IC50 amounted to 300 nM. Besides, the CC50 with MT4 [5] was above 200 µM.
In turn, `CC(=O)Nc1ccc(C(OCCn2c([N+](=O)[O-])cnc2C)c2ccccc2)cc1` (configuration not stated) gave an EC50 in assay [3] above 200000 nM. The same compound displayed a CC50 in the assay on MT4 [5] above 200 µM.
`Cc1ncc([N+](=O)[O-])n1CCOC(c1ccccc1)c1cc(Cl)cc(Cl)c1` (configuration not stated) gave an EC50 in assay [3] of 45000 nM. The Selectivity index with MT4 [6] is above 4. In the assay on MT4 [5], this compound gave a CC50 above 200 µM.
In assay [1], `Cc1ccc(C(OCCn2c([N+](=O)[O-])cnc2C)c2ccccc2)cc1` (configuration not stated) showed an EC50 of 1.41 µM.
In assay [3], `Cc1ncc([N+](=O)[O-])n1CCOC(c1ccccc1)c1ccccc1F` (configuration not stated) returned an EC50 of 200 nM. The Selectivity index in the assay on MT4 [6] is on record as 315. Besides, the IC50 in assay [4] stood at 400 nM. Moreover, in the assay on MT4 [5], it took 63 µM to reach half-maximal cytotoxicity (CC50).
In turn, `Cc1ncc([N+](=O)[O-])n1CCCOC(c1ccccc1)c1ccccc1` gave a concentration giving a half-maximal response (EC50) in assay [3] of 35000 nM. In the assay with MT4 [6], the Selectivity index was 3. In the assay on MT4 [5], the CC50 is 96.5 µM.
In assay [3], `Cc1ncc([N+](=O)[O-])n1CCOC(c1ccccc1)c1cccc(Cl)c1` (configuration not stated) returned an EC50 of 200 nM. Further, the Selectivity index in the assay with MT4 [6] is recorded as above 1000. The same compound yielded a half-inhibitory concentration (IC50) in assay [4] of 500 nM. This compound also displayed a half-maximal cytotoxic concentration (CC50) in the assay with MT4 [5] above 200 µM.
`Cc1ncc([N+](=O)[O-])n1CCOC(c1ccccc1)c1ccccc1` came in with an EC50 in assay [3] of 200 nM. Moreover, in the assay with MT4 [6], the Selectivity index is above 1000. Also, the CC50 in the assay with MT4 [5] was above 200 µM.
The compound `CC(C)Nc1cccnc1N1CCN(C(=O)c2cc3cc(NS(C)(=O)=O)ccc3[nH]2)CC1` [DELAVIRDINE] came in with an EC50 in assay [3] of 10 nM. In the assay on MT4 [5], the 50% cytotoxic concentration (CC50) was above 30 µM.
In assay [1], `Cc1ncc([N+](=O)[O-])n1CCOC(c1ccccc1)c1ccc(F)cc1` (configuration not stated) had a half-maximal effective concentration (EC50) of 0.891 µM.
In assay [3], `Cc1ncc([N+](=O)[O-])n1CCOC(c1ccccc1)c1cccc(F)c1` (configuration not stated) had a 50% effective concentration (EC50) of 100 nM. Moreover, the Selectivity index with MT4 [6] was above 2000. The compound further gave an IC50 in assay [4] of 500 nM. The compound further registered a CC50 with MT4 [5] above 200 µM.
Compound `Cc1ncc([N+](=O)[O-])n1CCOC(c1ccccc1)c1cc(F)cc(F)c1` (configuration not stated) returned an EC50 in assay [3] of 1000 nM. Further, the Selectivity index in the assay with MT4 [6] is given as above 200. The compound also yielded a CC50 in the assay with MT4 [5] above 200 µM.
Compound `Cc1ccccc1C(OCCn1c([N+](=O)[O-])cnc1C)c1ccccc1` (configuration not stated) displayed a concentration giving a half-maximal response (EC50) in assay [3] of 200 nM. The Selectivity index in the assay with MT4 [6] is recorded as 380. The half-maximal inhibitory concentration (IC50) in assay [4] amounted to 200 nM. Further, it took 76 µM to reach half-maximal cytotoxicity with MT4 [5] (CC50).
`COc1ccc(C(OCCn2c([N+](=O)[O-])cnc2C)c2ccccc2)cc1` (configuration not stated) came in with a 50% effective concentration (EC50) in assay [3] of 86000 nM. In the assay with MT4 [6], the Selectivity index was above 2. This compound also gave a cytotoxic concentration (CC50) in the assay on MT4 [5] above 200 µM.
Compound `Cc1ncc([N+](=O)[O-])n1CCOC(c1ccccc1)c1ccc(-c2ccccc2)cc1` (configuration not stated) had an EC50 in assay [1] of 17 µM.
Take `Cc1ncc([N+](=O)[O-])n1CCOC(c1ccccc1)c1ccc(Cl)c(Cl)c1` (configuration not stated): the EC50 in assay [3] was 97000 nM. Besides, the Selectivity index with MT4 [6] is listed as above 2. Besides, half-maximal cytotoxicity in the assay on MT4 [5] (CC50) was put at 200 µM.
In assay [1], `Cc1ncc([N+](=O)[O-])n1CCOC(c1ccccc1)c1ccc(C(C)(C)C)cc1` (configuration not stated) showed an EC50 of 3.98 µM.
Regarding `Cc1ncc([N+](=O)[O-])n1CCOC(c1ccccc1)c1ccccc1Cl` (configuration not stated), in assay [3], the response was half-maximal at 600 nM (EC50). In addition, the Selectivity index in the assay on MT4 [6] is recorded as 85. This compound also showed an IC50 in assay [4] of 600 nM. Half-maximal cytotoxicity in the assay with MT4 [5] (CC50) was put at 52 µM.
Turning to `Cc1ncc([N+](=O)[O-])n1CCOC(c1ccccc1)c1cccc(-n2cccc2)c1` (configuration not stated), the EC50 in assay [3] worked out at 14000 nM. In addition, in the assay on MT4 [6], the Selectivity index is on record as above 14. The same compound registered a CC50 in the assay on MT4 [5] above 200 µM.
In the case of `Cc1ncc([N+](=O)[O-])n1CCOC(c1ccccc1)c1ccc([N+](=O)[O-])cc1` (configuration not stated), in assay [2], the Selectivity index was determined as 22. This compound yielded a 50% effective concentration (EC50) in assay [3] of 5000 nM. The compound also registered a CC50 in the assay with MT4 [5] of 111 µM.
For `Cc1ncc([N+](=O)[O-])n1CCOC(c1ccccc1)c1ccc2ccccc2c1` (configuration not stated), the midpoint of the response in assay [3], the EC50, lay at 106000 nM. The Selectivity index with MT4 [6] was above 1.8. The same compound yielded a CC50 with MT4 [5] above 200 µM.
The matching figures for `Cc1cc(C)cc(C(OCCn2c([N+](=O)[O-])cnc2C)c2ccccc2)c1` (configuration not stated): 400 nM, above 500 and 200 µM.
